In ChEMBL document CHEMBL4665889, “Design, Synthesis, and Pharmacological Characterization of a Neutral, Non-Prodrug Thrombin Inhibitor with Good Oral Pharmacokinetics” (J Med Chem, 2020):

How the values were obtained:
[1] = Ratio of drug level in blood to plasma in Wistar Hannover rat at 0.3 to 0.5 mg/kg, iv by LC-MS/MS analysis; format: ADME, organism-based; conditions: blood and plasma, dose 0.3-0.5 mg/kg, time <=24 hrs
[2] = Clearance in Wistar rat hepatocytes at 1 uM incubated up to 90 mins by LC-MS/MS analysis; format: ADME, cell-based, Hepatocyte; conditions: for CLhep predicted at 1 µM: Wistar
Procedure, shortened: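 Fresh male Wistar rat hepatocytes, 1 × 10⁶ viable cells/mL, in Williams' medium E at 37 °C, pH 7.4, with 1 μM substrate and <1% acetonitrile. Samples at 2–90 min quenched in acetonitrile and analysed by LC-MS/MS.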

[3] = Half life in Wistar Hannover rat at 0.3 to 0.5 mg/kg, iv by LC-MS/MS analysis; format: ADME, organism-based; conditions: in vivo, dose 0.3-0.5 mg/kg, time <=24 hrs
Procedure, shortened: (§1)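 Male Wistar Hannover rats, catheterized under isoflurane; one day later iv injection into lateral tail vein at 0.3 to 0.5 mg/kg in plasma containing 2% DMSO. Blood sampled via catheter from 0.033 to 24 h. Plasma precipitated with acetonitrile, analysed by LC-MS/MS (10 mM ammonium acetate pH 3.0/acetonitrile gradient). PK parameters calculated from plasma concentrations.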

[4] = biological target: T1, Nuclear receptor subfamily 1 group I member 2 (Homo sapiens, UniProt O75469); assay: Activation of human PXR expressed in human HepG2 cells; format: ADME, cell-based
T1 sequence (O75469 whole entry): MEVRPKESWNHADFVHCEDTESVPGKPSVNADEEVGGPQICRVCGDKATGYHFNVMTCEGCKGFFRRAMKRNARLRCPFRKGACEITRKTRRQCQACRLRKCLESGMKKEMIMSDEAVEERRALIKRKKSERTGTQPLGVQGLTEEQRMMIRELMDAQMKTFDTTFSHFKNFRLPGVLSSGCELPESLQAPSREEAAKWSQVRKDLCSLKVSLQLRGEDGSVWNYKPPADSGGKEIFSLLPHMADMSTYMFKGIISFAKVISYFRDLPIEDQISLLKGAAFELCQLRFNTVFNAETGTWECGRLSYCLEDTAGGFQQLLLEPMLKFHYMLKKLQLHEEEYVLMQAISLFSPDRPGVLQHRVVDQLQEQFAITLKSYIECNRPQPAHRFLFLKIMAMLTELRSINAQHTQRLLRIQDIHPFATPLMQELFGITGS
Procedure, shortened: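 HepG2 cells transiently co-transfected with human PXR and a luciferase reporter under the human CYP3A4 promoter, 48 h before readout. 24 h after seeding, 1:3 serial dilutions (2 nM to 50 μM, 0.5% DMSO) added. Luminescence normalized to rifampicin (100%) and DMSO (0%). MEC is the lowest concentration raising signal above 4-fold SD of DMSO background.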

[5] = MRT in Wistar Hannover rat at 0.3 to 0.5 mg/kg, iv by LC-MS/MS analysis; format: ADME, organism-based; conditions: in vivo, dose 0.3-0.5 mg/kg, time <=24 hrs; procedure, shortened: as §1
[6] = Volume of distribution at steady state in Wistar Hannover rat at 0.3 to 0.5 mg/kg, iv by LC-MS/MS analysis; format: ADME, organism-based; conditions: in vivo, dose 0.3-0.5 mg/kg, time <=24 hrs, read-out: Vdss; procedure, shortened: as §1
[7] = AUC/dose in Wistar Hannover rat at 0.3 to 0.5 mg/kg, iv by LC-MS/MS analysis; format: ADME, organism-based; conditions: in vivo, dose 0.3-0.5 mg/kg, time <=24 hrs; procedure, shortened: as §1
[8] = Blood clearance in Wistar Hannover rat at 0.3 to 0.5 mg/kg, iv by LC-MS/MS analysis; format: ADME, organism-based; conditions: whole blood, dose 0.3-0.5 mg/kg, time <=24 hrs; procedure, shortened: as §1
[9] = Permeability from apical to basolateral side in human Caco2 cells incubated for 2 hrs by LC-MS/MS analysis; format: ADME, cell-based; conditions: Caco-2
Procedure, shortened: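 Caco-2 cells grown 15 d on 0.4 μm inserts, TEER ≥600 Ω. Compound (DMSO stock diluted 100-fold) in HBSS pH 7.4 with 10 mM HEPES and 20 mM glucose, added apically or basolaterally. Incubated 2 h at 37 °C and analysed by LC-MS/MS. Papp = (Vr/P0)·(1/S)·(P2/t); mean and SD.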

[10] = biological target: T1, Nuclear receptor subfamily 1 group I member 2; assay: Activation of human PXR human hepatocytes assessed as induction of CYP3A4 mRNA expression incubated for 48 hrs by qPCR analysis; format: ADME, tissue-based, Hepatocyte
Procedure, shortened: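 Human hepatocytes in collagen sandwich, cultured 1 d, then treated with eight 1:3 serial concentrations for 2 consecutive days with daily media change. mRNA isolated on magnetic beads, reverse transcribed, and quantified by TaqMan qRT-PCR against actin/tubulin. Fold induction over vehicle by ΔΔCt; NOEL reported.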

SMILES	CLhep predicted at 1 µM [2]	MEC [4]	Papp A→B at 2 h [9]	also measured
COc1cc(C(=O)N2CC(C)(CCO)OC[C@H]2C)cc2nc(N[C@H](CF)c3cccc(Cl)c3)oc12 (stereo partly drawn)	56.7 mL/min/kg	0.39 µM		blood plasma ratio [1]: 0.94; half-life [3]: 66 min; MRT [5]: 1.1 h; Vd [6]: 3.3 L/kg; AUC/dose [7]: 0.33 kg·h/L; clearance [8]: 53.3 mL/min/kg
COc1cc(C(=O)N2CCC(O)CC2)cc2nc(NCc3cccc(Cl)c3)oc12	21.7 mL/min/kg	3.1 µM	7.1 ×10⁻⁶ cm/s	
COc1cc(C(=O)N2CCC(O)C(C)C2)cn2nc(NCc3cccc(Cl)c3)nc12 (racemic)	35 mL/min/kg	20 µM	7.1 ×10⁻⁶ cm/s	
CCC1CC(O)C(C)CN1C(=O)c1cc(OC)c2oc(NCc3cccc(Cl)c3)nc2c1 (racemic)	61.7 mL/min/kg			
COc1cc(C(=O)N2CC[C@@H](O)C(C)(C)C2)cc2nc(NCc3cccc(Cl)c3)oc12 (racemic)	51.7 mL/min/kg	6.3 µM		
COc1cc(C(=O)N2CCC(O)C(C)C2)cc2nc(NCc3cccc(Cl)c3)oc12 (racemic)	45 mL/min/kg	1.4 µM	8.4 ×10⁻⁶ cm/s	
COc1cc(C(=O)N2C[C@H](C)OC[C@@H]2CCO)cc2nc(N[C@H](C)c3cccc(Cl)c3)oc12	45 mL/min/kg	2.8 µM	10.1 ×10⁻⁶ cm/s	
COc1cc(C(=O)N2CC[C@H](O)[C@@H](C)C2)cc2nc(NCc3cccc(Cl)c3)oc12	36.7 mL/min/kg			
COc1cc(C(=O)N2CC(C)OCC2C2CC(O)C2)cc2nc(N[C@H](C)c3cccc(Cl)c3)oc12 (stereo partly drawn)	56.7 mL/min/kg	3.4 µM		
COc1cc(C(=O)N2CC(C)OCC2CCO)cn2nc(NCc3cccc(Cl)c3)nc12 (stereo not drawn)	31.7 mL/min/kg	11 µM		
COc1cc(C(=O)N2CCC(O)C(C)C2)cc2nc(NCc3cc(Cl)ccc3O)oc12 (racemic)		8.3 µM		
COc1cc(C(=O)N2CC(C)OCC2CO)cc2nc(N[C@H](C)c3cccc(Cl)c3)oc12 (stereo partly drawn)	15.5 mL/min/kg	0.29 µM		blood plasma ratio [1]: 0.88; half-life [3]: 66 min; MRT [5]: 1.3 h; Vd [6]: 2.7 L/kg; AUC/dose [7]: 0.47 kg·h/L; clearance [8]: 40 mL/min/kg
COc1cc(C(=O)N2CCCC2(C)C)cc2nc(NCc3cccc(Cl)c3)oc12	58.3 mL/min/kg			
COc1cc(C(=O)N2CC(C)OCC2CCO)cc2nc(NCc3cc(Cl)ccn3)oc12 (stereo not drawn)	20 mL/min/kg	17 µM	11.1 ×10⁻⁶ cm/s	blood plasma ratio [1]: 1.08; NOAEL [10]: > 10000 ng/mL; half-life [3]: 30 min; MRT [5]: 0.51 h; Vd [6]: 1.3 L/kg; AUC/dose [7]: 0.39 kg·h/L; clearance [8]: 40 mL/min/kg
O=C(NCc1cccc(Cl)c1)c1ccc2cn(CCN3CCOC3=O)nc2c1			6.2 ×10⁻⁶ cm/s	clearance [8]: 23.3 mL/min/kg
COc1cc(C(=O)N2CC(C)OCC2C2CC(O)C2)cn2nc(NCc3cccc(Cl)c3)nc12 (stereo not drawn)	50 mL/min/kg	13 µM	7.2 ×10⁻⁶ cm/s	

SMILES	CLhep predicted at 1 µM [2]	MEC [4]	Papp A→B at 2 h [9]	also measured
COc1cc(C(=O)N2CC(C)(CCO)OC[C@H]2C)cc2nc(N[C@H](C)c3cccc(Cl)c3)oc12 (stereo partly drawn)	58.3 mL/min/kg	0.29 µM		
COc1cc(C(=O)N2CC(C)C(O)CC2C)cc2nc(NCc3cccc(Cl)c3)oc12 (stereo not drawn)	56.7 mL/min/kg	2.6 µM	12.7 ×10⁻⁶ cm/s	
COc1cc(C(=O)N2CCC(O)C(C)C2)cc2nc(NC3(c4cccc(Cl)c4)CC3)oc12 (racemic)	46.7 mL/min/kg			
COc1cc(C(=O)N2CC(C)CCC2CCO)cc2nc(NCc3cccc(Cl)c3)oc12 (racemic)	63.3 mL/min/kg	0.32 µM	19.1 ×10⁻⁶ cm/s	
CC[C@@H]1CO[C@@](C)(CCO)CN1C(=O)c1cc(OC)c2oc(N[C@H](C)c3cccc(Cl)c3)nc2c1	65 mL/min/kg	0.26 µM	6.8 ×10⁻⁶ cm/s	blood plasma ratio [1]: 1.07; NOAEL [10]: 1111 ng/mL; half-life [3]: 60 min; MRT [5]: 1.2 h; Vd [6]: 3.7 L/kg; AUC/dose [7]: 0.32 kg·h/L; clearance [8]: 65 mL/min/kg
COc1cc(C(=O)N2CC(C)OCC2C2CC(O)C2)cc2nc(N[C@H](CF)c3cccc(Cl)c3)oc12 (stereo partly drawn)	56.7 mL/min/kg	3 µM		
COc1cc(C(=O)N2CCOCC2(C)C)cc2nc(NCc3cccc(Cl)c3)oc12		1.3 µM		
COc1cc(C(=O)N2CCC(O)C(C)C2)cc2nc(NCc3cncc(Cl)c3)oc12 (racemic)	40 mL/min/kg		0.93 ×10⁻⁶ cm/s	
CCCN(CC1CCOC1)C(=O)c1cc(OC)c2oc(NCc3cccc(Cl)c3)nc2c1 (racemic)	65 mL/min/kg		24.6 ×10⁻⁶ cm/s	
COc1cc(C(=O)N2C[C@@H](C)OC[C@H]2CCO)cc2nc(N[C@H](C)c3cccc(Cl)c3)oc12	38.3 mL/min/kg	1.4 µM		
COc1cc(C(=O)N2CC(C)C(O)CC2C2CC2)cc2nc(NCc3cccc(Cl)c3)oc12 (racemic)	63.3 mL/min/kg	0.26 µM	13.8 ×10⁻⁶ cm/s	
COc1cc(C(=O)N2CC(C)CCC2CCO)cc2nc(NCc3cccc(Cl)c3)oc12 (stereo in doubt; 37b)		0.03 µM		CLH ([2]; 1.5 h, 1 µM): 3.4 L/h/kg
COc1cc(C(=O)N2CCC(O)C(C)C2)cc2nc(NCc3cc(Cl)ccn3)oc12 (racemic)	14.3 mL/min/kg	3.6 µM	4.1 ×10⁻⁶ cm/s	
COc1cc(C(=O)N2CC(C)OCC2C2CC(O)C2)cc2nc(NCc3cc(Cl)ccn3)oc12 (stereo not drawn)	45 mL/min/kg	8.2 µM		
COc1cc(C(=O)N2CC(C)C(O)CC2CCO)cc2nc(NCc3cccc(Cl)c3)oc12 (racemic)	4.5 mL/min/kg	0.81 µM	0.94 ×10⁻⁶ cm/s	
COc1cc(C(=O)N2CC(C)(CCO)OC[C@H]2C)cc2nc(NCc3cc(Cl)ccn3)oc12 (stereo partly drawn)	41.7 mL/min/kg	8 µM		blood plasma ratio [1]: 1.08; NOAEL [10]: > 10000 ng/mL; half-life [3]: 26.4 min; MRT [5]: 0.46 h; Vd [6]: 2 L/kg; AUC/dose [7]: 0.23 kg·h/L; clearance [8]: 66.7 mL/min/kg
